# Assay results: ChEMBL document CHEMBL4257467, “Synthesis and pharmaceutical characterization of site specific mycophenolic acid-modified Xenopus glucagon-like peptide-1 analogs” (Medchemcomm, 2018)
# Activity calls are given as the source filed them. *1 amine or outer side, *2 acyl side, *3 side chain or, on linkers, in order; H or OH if unused. Where a SMILES comes first, the peptide text is derived from it. Side-chain parts run from the residue outwards. The star is where a group is joined. Mycophenolyl = COc1c(C)c2c(c(O)c1C/C=C(\C)CCC(=O)*)C(=O)OC2; γGlu = O=C(O)[C@H](CCC(=O)[*:2])N[*:1]; 12Ado = NCCCCCCCCCCCC(=O)O
# Tests used:
# [1] = target: Glucagon-like peptide 1 receptor (Homo sapiens, UniProt P43220); test: Agonist activity at human GLP1 receptor expressed in HEK293 cells assessed as increase in cAMP level after 30 mins by HTRF method; type: functional, cell-based
# Sequence of Glucagon-like peptide 1 receptor (P43220 whole entry): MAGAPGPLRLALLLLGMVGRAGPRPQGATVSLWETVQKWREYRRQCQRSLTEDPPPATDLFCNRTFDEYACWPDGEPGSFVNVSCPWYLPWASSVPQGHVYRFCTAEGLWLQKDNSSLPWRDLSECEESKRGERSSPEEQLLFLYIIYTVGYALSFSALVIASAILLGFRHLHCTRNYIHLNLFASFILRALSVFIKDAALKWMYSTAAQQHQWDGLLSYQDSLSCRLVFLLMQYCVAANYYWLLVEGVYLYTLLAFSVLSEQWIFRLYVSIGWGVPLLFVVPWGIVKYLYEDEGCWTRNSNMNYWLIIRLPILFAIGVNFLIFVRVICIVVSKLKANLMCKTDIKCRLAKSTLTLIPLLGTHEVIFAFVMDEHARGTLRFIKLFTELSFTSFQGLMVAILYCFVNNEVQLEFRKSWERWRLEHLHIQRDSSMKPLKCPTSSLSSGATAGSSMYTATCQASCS
# Outline: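 HEK293 cells stably expressing human GLP-1 receptor, thawed, suspended in DMEM with 20 mM HEPES, 2 mM L-Glu, 0.5% FBS, 1% pen-strep. Compounds dissolved in DMSO, diluted in assay buffer to 1 × 10−13–1 × 10−6 M final, 30 min at 37 °C in 5% CO2. cAMP read by HTRF. EC50 as means ± SD of three individual experiments, n = 3.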
# Mus musculus [2] = test: Antidiabetic activity in Kunming mouse assessed as reduction in blood glucose level at 25 nmol/kg, ip pretreated for 30 mins followed by glucose-challenge and measured after 15 to 120 mins by IPGTT; type: functional, organism-based
# Outline: (§1)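 Male Kunming mice (20–25 g, n = 6) fasted overnight. Peptide or saline 25 nmol kg−1 ip at −30 min, ip glucose 2 g kg−1 at 0 min. Tail-vein blood glucose by glucometer at −30, 0, 15, 30, 60 and 120 min. Glucose AUC0–120min calculated; means ± SD.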
# Mus musculus [3] = test: Antidiabetic activity in Kunming mouse assessed as reduction in blood glucose AUC at 25 nmol/kg, ip pretreated for 30 mins followed by glucose-challenge and measured after 15 to 120 mins by IPGTT; type: functional, organism-based; outline: as §1
# Albumin = Albumin (Homo sapiens, UniProt P02768); test: Binding affinity to human serum albumin after 60 mins by ultrafiltration-based HPLC analysis; type: ADME; settings: human serum albumin, read-out: PB (converted)
# Sequence of Albumin (P02768 whole entry): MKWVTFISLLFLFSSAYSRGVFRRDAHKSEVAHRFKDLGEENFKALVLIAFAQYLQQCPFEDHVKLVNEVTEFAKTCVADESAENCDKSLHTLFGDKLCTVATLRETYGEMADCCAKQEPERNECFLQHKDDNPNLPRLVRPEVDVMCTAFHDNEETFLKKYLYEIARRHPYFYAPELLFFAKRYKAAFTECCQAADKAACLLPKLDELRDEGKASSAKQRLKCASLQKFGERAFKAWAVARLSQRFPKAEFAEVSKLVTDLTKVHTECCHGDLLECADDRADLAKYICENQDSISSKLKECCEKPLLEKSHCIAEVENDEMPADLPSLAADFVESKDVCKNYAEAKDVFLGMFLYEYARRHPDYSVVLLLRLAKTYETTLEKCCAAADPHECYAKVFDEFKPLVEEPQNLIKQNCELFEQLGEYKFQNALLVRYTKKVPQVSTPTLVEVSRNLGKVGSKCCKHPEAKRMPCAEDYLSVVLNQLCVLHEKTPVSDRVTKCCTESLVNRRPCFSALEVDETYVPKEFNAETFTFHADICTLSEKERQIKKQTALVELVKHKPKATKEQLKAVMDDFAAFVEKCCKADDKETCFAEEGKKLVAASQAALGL
# Outline: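 Peptide in PBS pH 7.4 (100 μg ml−1) mixed with HSA (10 mg ml−1 in PBS), incubated 60 min at 37 °C. Ultrafiltration through 30 kDa cutoff filter, 30 min at 3500 rpm. Free compound in filtrate by HPLC. Membrane adsorption checked (<4%). Repeated three times.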
# [4] = Half life in Sprague-Dawley rat plasma at 0.5 mL by LC-MS/MS analysis; type: ADME, cell-free; settings: Sprague-Dawley
# Outline: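 Plasma from male Sprague-Dawley rats (200–250 g). Peptide in PBS pH 7.4 added to initial 1000 ng ml−1 and incubated at 37 °C for 48 h. Samples at 2, 4, 8, 12, 24, 36, 48 h precipitated with acetonitrile containing 2% formic acid, centrifuged, analysed by LC-MS/MS in MRM mode. Degradation curves in triplicate.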
# Mus musculus [5] = test: Hypoglycemic activity in C57BL/6J m+/+ Lepr db mouse assessed as blood glucose level at 25 nmol/kg, ip pretreated for 30 mins followed by glucose challenge and measured after 15 mins by IPGTT; type: functional
# Outline: (§2)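 Male db/db mice (30–40 g, 9 weeks, n = 6) fasted 18 h. Saline or peptide 25 nmol kg−1 ip at −30 min, ip glucose 1 g kg−1 at 0 min. Tail-vein glucose by glucometer at −30, 0, 10, 15, 30, 45, 60, 120 min. Plasma insulin by mouse insulin ELISA. AUC0–120min for glucose and insulin calculated; means ± SD.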
# Mus musculus [6] = test: Antidiabetic activity in C57BL/6J m+/+ Lepr db mouse assessed as plasma insulin level at 25 nmol/kg, ip pretreated for 30 mins followed by glucose challenge and measured after 15 mins by ELISA; type: functional; outline: as §2
# Mus musculus [7] = test: Antidiabetic activity in C57BL/6J m+/+ Lepr db mouse assessed as increase in plasma insulin AUC (0 to 120 mins) at 25 nmol/kg, ip pretreated for 30 mins followed by glucose challenge by ELISA; type: functional, organism-based; outline: as §2
# Mus musculus [8] = test: Hypoglycemic activity in non-fasting C57BL/6J m+/+ Lepr db mouse assessed as rebound time from the lowest glucose level (12 mmol/L) to diabetic glucose level (>15 mmol/L) at 25 nmol/kg, ip by glucometric method; type: functional
# Outline: (§3)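 Non-fasting male db/db mice (30–40 g, 9 weeks, n = 6) with free food and water. Single ip dose at 0 h: liraglutide 25 nmol kg−1, test peptides 25 or 100 nmol kg−1, or saline. Blood glucose by glucometer at 0, 2, 4, 6, 12, 24, 48 h. Rebound time to >15 mmol L−1 and AUC0–48h derived; means ± SD.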
# Mus musculus [9] = test: Hypoglycemic activity in non-fasting C57BL/6J m+/+ Lepr db mouse assessed as rebound time from the lowest glucose level (12 mmol/L) to diabetic glucose level (>15 mmol/L) at 100 nmol/kg, ip by glucometric method; type: functional; outline: as §3
# Mus musculus [10] = test: Hypoglycemic activity in non-fasting C57BL/6J m+/+ Lepr db mouse assessed as reduction in blood glucose AUC (0 to 48 hrs) at 25 to 100 nmol/kg, ip by glucometric method; type: functional, organism-based; outline: as §3
# Mus musculus [11] = test: Hypoglycemic activity in C57BL/6J m+/+ Lepr db mouse assessed as blood glucose AUC (0 to 120 mins) at 25 nmol/kg, ip pretreated for 30 mins followed by glucose challenge by IPGTT; type: functional, organism-based; outline: as §2
# Mus musculus [12] = test: Hypoglycemic activity in C57BL/6J m+/+ Lepr db mouse assessed as reduction in fasting blood glucose level at 25 nmol/kg, ip pretreated for 30 mins followed by glucose challenge at 6 hrs interval for 24 hrs and measured up to 3 hrs by OGTT; type: functional, organism-based
# Outline: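 Male db/db mice (30–40 g, 9 weeks, n = 6) fasted 18 h, given saline or peptide 25 nmol kg−1 ip at −0.5 h. Oral glucose 1.5 g kg−1 at 0 h, repeated every 6 h (6, 12, 18 h) over 24 h. Blood glucose by glucometer at 0, 0.25, 0.5, 1, 2 and 3 h after each load.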
# Mus musculus [13] = test: Antidiabetic activity in C57BL/6J m+/+ Lepr db mouse assessed as reduction in glycated hemoglobin level at 50 nmol/kg, ip administered once daily for 5 weeks relative to control; type: functional; set-up: scale not given: the % may be the effect or the level left
# Mus musculus [14] = test: Antidiabetic activity in C57BL/6J m+/+ Lepr db mouse assessed as non-fasting blood glucose levels at 50 nmol/kg, ip administered once daily for 5 weeks measured every 4 days during compound dosing; type: functional
# Mus musculus [15] = test: Antidiabetic activity in C57BL/6J m+/+ Lepr db mouse assessed as increase in non-fasting plasma insulin levels at 50 nmol/kg, ip administered once daily for 5 weeks measured every 4 days during compound dosing; type: functional, organism-based
# Mus musculus [16] = test: Antidiabetic activity in C57BL/6J m+/+ Lepr db mouse assessed as reduction in body weight gain at 50 nmol/kg, ip administered once daily for 5 weeks measured every 4 days during compound dosing relative to control; type: functional; set-up: scale not given: the % may be the effect or the level left
# Mus musculus [17] = test: Antidiabetic activity in C57BL/6J m+/+ Lepr db mouse assessed as reduction in food intake at 50 nmol/kg, ip administered once daily for 5 weeks measured every 4 days during compound dosing; type: functional, organism-based
# Mus musculus [18] = test: Antidiabetic activity in C57BL/6J m+/+ Lepr db mouse assessed as change in blood glucose level at 50 nmol/kg, ip administered once daily for 5 weeks followed by glucose challenge measured after 15 to 120 mins by IPGTT; type: functional, organism-based
# Mus musculus [19] = test: Antidiabetic activity in C57BL/6J m+/+ Lepr db mouse assessed as reduction in blood glucose AUC (0 to 120 mins) at 50 nmol/kg, ip administered once daily for 5 weeks followed by glucose challenge by IPGTT; type: functional, organism-based
# Mus musculus [20] = test: Antidiabetic activity in C57BL/6J m+/+ Lepr db mouse assessed as serum triglyceride level at 50 nmol/kg, ip administered once daily for 5 weeks (reference value: 2.3 +/- 0.3 mmol/L); type: functional
# Mus musculus [21] = test: Antidiabetic activity in C57BL/6J m+/+ Lepr db mouse assessed as serum total cholesterol level at 50 nmol/kg, ip administered once daily for 5 weeks (reference value: 6.5 +/- 0.4 mmol/L); type: functional
# Mus musculus [22] = test: Antidiabetic activity in C57BL/6J m+/+ Lepr db mouse assessed as serum LDL-cholesterol level at 50 nmol/kg, ip administered once daily for 5 weeks (reference value: 2.2 +/- 0.3 mmol/L); type: functional
# Mus musculus [23] = test: Toxicity in C57BL/6J m+/+ Lepr db mouse assessed as HDL-cholesterol level at 50 nmol/kg, ip administered once daily for 5 weeks (reference value: 1.7 +/- 0.3 mmol/L); type: organism-based; settings: in vivo, 840 h
# Mus musculus [24] = test: Hepatotoxicity in C57BL/6J m+/+ Lepr db mouse assessed as serum ALT level at 50 nmol/kg, ip administered once daily for 5 weeks (reference value: 61.4 +/- 10 IU/L); type: toxicity, organism-based; settings: in vivo, 840 h
# Mus musculus [25] = test: Hepatotoxicity in C57BL/6J m+/+ Lepr db mouse assessed as serum AST level at 50 nmol/kg, ip administered once daily for 5 weeks (reference value: 75 +/- 7.4 IU/L); type: toxicity, organism-based; settings: in vivo, 840 h
Molecule,EC50 [1] [nM],Activity (Mus musculus [2]),Activity (Mus musculus [3]),fraction unbound at 1 h (Albumin),half-life [4] [h],Activity (Mus musculus [5]) [nmol/L],Activity (Mus musculus [6]) [mIU/L],Activity (Mus musculus [7]),Time (Mus musculus [8]) [h],Time (Mus musculus [9]) [h],Activity (Mus musculus [10]),other results
CC[C@H](C)[C@H](NC(=O)[C@H](CC(C)C)NC(=O)[C@H](Cc1c[nH]c2ccccc12)NC(=O)[C@H](CCC(=O)O)NC(=O)[C@@H](NC(=O)[C@H](Cc1ccccc1)NC(=O)[C@H](CCC(=O)O)NC(=O)[C@H](CCCCNC(=O)CC[C@H](NC(=O)CCCCCCCCCCCNC(=O)CC/C(C)=C/Cc1c(O)c2c(c(C)c1OC)COC2=O)C(=O)O)NC(=O)[C@H](C)NC(=O)[C@H](C)NC(=O)[C@H](CCC(=O)O)NC(=O)[C@H](CCC(=O)O)NC(=O)[C@H](CCC(=O)O)NC(=O)[C@H](CC(C)C)NC(=O)[C@H](Cc1ccc(O)cc1)NC(=O)[C@H](CCC(=O)O)NC(=O)[C@@H](NC(=O)[C@@H](NC(=O)[C@H](CC(=O)O)NC(=O)[C@H](CC(N)=O)NC(=O)[C@@H](NC(=O)[C@H](Cc1ccc(O)cc1)NC(=O)[C@@H](NC(=O)CNC(=O)[C@H](CCC(=O)O)NC(=O)CNC(=O)[C@@H](N)Cc1cnc[nH]1)[C@@H](C)O)[C@@H](C)O)C(C)C)[C@@H](C)O)[C@@H](C)CC)C(=O)N[C@@H](CCCCN)C(=O)NCC(=O)N[C@@H](CCCCN)C(=O)N1CCC[C@H]1C(=O)N[C@@H](CO)C(=O)N[C@@H](CO)C(=O)NCC(=O)N[C@@H](C)C(=O)N1CCC[C@H]1C(=O)N1CCC[C@H]1C(=O)N1CCC[C@H]1C(=O)N[C@@H](CO)C(=O)O (H-HGEGTYTNDVTEYLEEEAAK([γGlu-12Ado-Mycophenolyl])EFIEWLIKGKPSSGAPPPS-OH),5.2,Active,Active,0.152,34.2,1.24e+07,16.5,Active,18.9,30.4,Active,
H-HGEGTYTNDVTEYLEEEAAK([γGlu-12Ado-Mycophenolyl])EFIEWLIKGKPSSGAPPSKKKKKK-OH,3.1,Active,Active,0.146,39.8,1.07e+07,18,Active,23.8,38.4,Active,Activity (Mus musculus [11]): Active; Activity (Mus musculus [12]): Active; Activity (Mus musculus [13]): 6.7%; Activity (Mus musculus [14]): 11.2 to 14.9 mmol/L; Activity (Mus musculus [15]): Active; Activity (Mus musculus [16]): 55%; Activity (Mus musculus [17]): Active; Activity (Mus musculus [18]): Active; Activity (Mus musculus [19]): Active; Activity (Mus musculus [20]): 1.4 mmol/L; Activity (Mus musculus [21]): 4.5 mmol/L; Activity (Mus musculus [22]): 1.4 mmol/L; Activity (Mus musculus [23]): 1.6 mmol/L; Activity (Mus musculus [24]): 56.9 IU/L; Activity (Mus musculus [25]): 62.4 IU/L
SEMAGLUTIDE,,Active,Active,,,1.1e+07,17.2,Active,,,,
